High-throughput results (PubChem BioAssay)
MT1-MMP act inh: blockers of MT1-MMP proenzyme processing, primary screen, HT1080 RFP-PRO-GFP cells, GFP/RFP fluorescence; Matrix metalloproteinase-14 (Homo sapiens), P50281; GFP/RFP ratio fluorescence, overnight; percent of plate control window, DMSO zero; GFP/RFP ratio change, % at 20 µM; 360,000 compounds, 0.061% hits; AID 651647, 2012;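 active = GFP/RFP ratio change of at least 30% with cell ATP level not reduced by more than half and red fluorescence within 50% of control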
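Compound: 20 µM single dose, 1% DMSO / System: HT1080 RFP-PRO-GFP cells / Controls: DMSO and RFP-L50D-GFP cell wells / Read-out basis: GFP/RFP fluorescence ratio / Schedule: overnight compound exposure at 37 °C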
ANO1 activ: TMEM16A chloride channel activators or potentiators, primary screen, cell-based, HTS; 340,000 compounds, 0.3% hits; HEK293 TMEM16A/YFP-H148Q/I152L, iodide quench fluorescence; hits give low values; B-score at 10 µM; AID 623877, 2012; Anoctamin-1 (Mus musculus), Q8BHY3;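 active = fluorescence-ratio B-score plate-corrected deviation score at least 3 library SD below zero, with starting fluorescence score within 5 deviations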;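 note: channel opened by trigger with iodide after compound preincubation; score built on the fluorescence ratio of max minus min over baseline; more negative score means more quench and so TMEM16A activation or potentiation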
Target sequence (Q8BHY3 whole entry, looked up): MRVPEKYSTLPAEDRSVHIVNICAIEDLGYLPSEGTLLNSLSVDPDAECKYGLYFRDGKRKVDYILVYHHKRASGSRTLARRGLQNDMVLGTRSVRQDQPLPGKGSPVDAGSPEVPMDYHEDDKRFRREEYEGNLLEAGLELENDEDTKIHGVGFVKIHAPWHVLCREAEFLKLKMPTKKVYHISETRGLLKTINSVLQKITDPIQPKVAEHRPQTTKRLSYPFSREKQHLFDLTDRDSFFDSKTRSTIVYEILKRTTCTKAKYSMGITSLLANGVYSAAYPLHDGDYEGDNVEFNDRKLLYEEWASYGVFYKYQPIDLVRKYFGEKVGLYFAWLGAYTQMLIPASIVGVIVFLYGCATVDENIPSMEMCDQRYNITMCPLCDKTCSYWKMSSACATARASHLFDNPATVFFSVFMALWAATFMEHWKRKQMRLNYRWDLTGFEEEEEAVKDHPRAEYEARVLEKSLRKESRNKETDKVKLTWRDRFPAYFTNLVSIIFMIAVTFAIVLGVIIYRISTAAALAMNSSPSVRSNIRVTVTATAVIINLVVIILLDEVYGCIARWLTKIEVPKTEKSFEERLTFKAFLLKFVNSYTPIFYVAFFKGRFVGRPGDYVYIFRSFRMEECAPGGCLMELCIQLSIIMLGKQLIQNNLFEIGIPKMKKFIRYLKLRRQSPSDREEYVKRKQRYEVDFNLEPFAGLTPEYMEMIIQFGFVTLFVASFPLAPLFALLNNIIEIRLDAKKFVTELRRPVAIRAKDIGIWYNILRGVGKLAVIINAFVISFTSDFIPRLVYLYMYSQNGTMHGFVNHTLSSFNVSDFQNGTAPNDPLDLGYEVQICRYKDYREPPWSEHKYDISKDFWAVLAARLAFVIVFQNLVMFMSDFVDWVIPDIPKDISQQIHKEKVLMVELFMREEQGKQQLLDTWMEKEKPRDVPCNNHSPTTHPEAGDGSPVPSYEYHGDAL
TMEM16A inh: TMEM16A chloride channel inhibitors, primary screen, cell-based, HTS; HEK293 TMEM16A/YFP iodide influx fluorescence, ionomycin; AID 588511, 2011; normalized B-score (activity score, 25-100; higher = stronger inhibition) at 10 µM; 310,000 compounds, 1.2% hits; Anoctamin-1 (Mus musculus), Q8BHY3;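 active = ratio plate-corrected score three or more library SD toward inhibition, starting fluorescence score within five deviations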;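 note: score derived from kinetic fluorescence span divided by baseline fluorescence per well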
DAGLB inh: DAGLB lipase inhibitors, primary screen, biochemical, fluorescence, HTS. inhibition, % at 5.17 µM. 340,000 compounds, 0.059% hits. HEK293T DAGLB membrane lysate, EnzChek fluorogenic substrate. AID 504411, 2011; in the data active = inhibition above about 34%;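 note: 0% = enzyme with vehicle and 100% = wells lacking enzyme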
TMEM16A reconf: TMEM16A chloride channel inhibitors, confirmation, cell-based, re-confirmation. shares compounds with TMEM16A inh. HEK293 TMEM16A/YFP-H148Q, iodide quench fluorescence; ionomycin added to raise cell calcium. inhibition, % at 10 µM. 2,300 compounds, 39% hits;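 active = mean duplicate percent inhibition, scaled so buffer wells are 0 and the reference blocker 100, over three buffer SD above buffer mean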
TMEM16A Ca cntr: calcium mobilization in TMEM16A/YFP HEK293 cells, confirmation, counter-screen for TMEM16A inhibitor project; Fluo4 calcium mobilization; calcium response (% of ionomycin), % at 10 µM; 2,300 compounds, 2% hits; shares compounds with TMEM16A inh; AID 652231, 2013;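 active = duplicate-averaged calcium signal over 20% of the ionomycin maximum, relative to buffer baseline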;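 note: each well's signal is peak minus trough fluorescence divided by its pre-addition baseline; 0% = buffer wells and 100% = ionomycin wells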
Parental YFP cnt: iodide YFP quench changes in parental YFP-HEK293, counter-screen for TMEM16A inhibitor project, cell-based; shares compounds with TMEM16A inh; ionomycin; YFP ratio F(max-min)/F0 at 10 µM; 2,300 tested, under 10 active; AID 652233, 2013;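 active = yellow fluorescent protein signal ratio exceeding the buffer control mean by over 5 SD of those controls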;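 note: ratio is mean of duplicate wells from kinetic YFP trace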
ClC-1 inh: ClC-1 chloride channel inhibition, selectivity assay for TMEM16A inhibitor project, cell-based, voltage-dependent ClC-1. CHO ClC-1-YFP, iodide influx fluorescence quench; iodide control reads 0, buffer control 100. ratio percent, % at 10 µM. shares compounds with TMEM16A inh. AID 652236, 2013. 2,300 tested, under 10 active;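 active = duplicate-mean ratio percent above the mean of iodide-only control wells, which defines zero, plus 5 of their SD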;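 note: higher percent means stronger block of ClC-1 iodide influx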
Active calls of the source: *; i = inactive; . = no result shown. Hits are enriched below; roughly 1.3% of the tested compounds scored in any of these assays.

SMILES | MT1-MMP act inh | ANO1 activ | TMEM16A inh | DAGLB inh | TMEM16A reconf | TMEM16A Ca cntr | Parental YFP cnt | ClC-1 inh
COc1ccc(C(=O)Nc2sc3c(c2C(=O)NCc2ccco2)CCCC3)cc1OC | 4 | i | 25* | 0 | i | i | -1.2 | -6
O=C(Nc1ccc(S(=O)(=O)Nc2ccc(F)cc2)cc1)c1ccc(CN2CCOCC2)cc1 | -6 | i | 25* | -1 | 39%* | i | -0.9 | -15
COc1ccc(NC(=O)Nc2c(C)n(-c3ccccc3)c(=O)n2C)cc1OC | 3 | i | i | 4 | . | . | . | .
C=CCc1ccc(OCCOCCOc2ccccc2[N+](=O)[O-])c(OC)c1 | 8 | i | 100* | -6 | i | i | -1.1 | -11
S=C(NCCSCc1ccc(Cl)cc1Cl)Nc1ccccc1 | 2 | i | 100* | 0 | 23%* | i | -0.96 | -19
Cc1cccc(OCCC(=O)Nc2ccc(C)c(S(=O)(=O)N3CCOCC3)c2)c1 | 1 | . | . | -8 | . | . | . | .
Cc1ccc(S(=O)(=O)N2c3ccccc3OC(C(=O)OC(C)(C)C)(C(=O)OC(C)(C)C)C2CC(=O)c2ccccc2)cc1 (stereo not given) | -1 | . | . | . | . | . | . | .
CCCCN(CCCC)c1nc(OC)nc(-n2nnc(C(C)=O)c2C)n1 | -4 | i | 25* | -22 | 17%* | i | -1.1 | -12
COc1ccc(S(=O)(=O)N2CCC(O)(c3ccc(Cl)cc3)CC2)cc1 | 3 | i | 25* | -7 | 21%* | i | -1.1 | -10
CCc1nc2ccc(C(=O)NCCCn3ccnc3)cn2c1N(C)Cc1ccc(OC)cc1 | 0 | . | . | . | . | . | . | .
CCn1c(=O)n(C)c2c(=O)n(C)c(=O)n(C)c21 | -2 | i | . | 0 | . | . | . | .
COc1ccc(CCNC(=O)c2cc3ccc(Cl)cc3nc2N)cc1 | -2 | . | . | . | . | . | . | .
CCOC(=O)c1cnc(-n2nc(C)cc2C)nc1NC1CCCC1 | 10 | i | 25* | -3 | 54%* | i | -0.95 | -38
CCCC(=O)c1ccc(N2CCN(C(=O)c3ccccc3)CC2)c(F)c1 | 3 | i | 25* | 1 | i | i | -1.2 | -20
FC(F)(F)c1ccccc1Cc1c(-c2cccc(Cl)c2)nc2c3ccccc3ccn12 | 1 | . | . | . | . | . | . | .
COc1ccc(S(=O)(=O)N2CCN=C2SCc2cccc(C)c2)cc1 | -2 | i | 25* | -7 | i | i | -1.2 | -8
COc1ccc(CNC(=O)COC(=O)c2ccc(OCC3CCCO3)cc2)cc1 (stereo not given) | 4 | i | . | -3 | . | . | . | .
Cc1cc(C)c(C#N)c(SCC2COc3ccccc3O2)n1 (stereo not given) | -2 | i | 100* | -10 | i | i | -1.2 | -10
O=C1CSC(=S)N1c1cccc(O)c1 | 8 | i | i | -1 | . | . | . | .
CCc1nnc(NS(=O)(=O)c2ccc(NC(=S)NC(=O)/C=C/c3ccccc3)cc2)s1 | -1 | i | i | 14 | . | . | . | .
CCOc1ccc(C(C)NC(=S)NC2CCCCC2)cc1OCC (stereo not given) | 7 | i | i | 0 | . | . | . | .
CCCCCCCCCc1nc2sc3c(c2c(=O)n1NC(=O)c1ccccc1[N+](=O)[O-])CC(C)(C)OC3 | -1 | i | 25* | 1 | i | i | -1.2 | -8
Cc1ccc(Nc2nc(-c3c(C)nc4ccccn34)cs2)cc1 | -8 | i | 25* | 4 | 32%* | i | -1.4 | -16
CCOC(=O)N1CCC(NC(=O)C(CC(C)C)NC(=O)C2CCC(C)CC2)CC1 (stereo not given) | 15 | i | 100* | -2 | i | i | -1.1 | -2
NS(=O)(=O)c1ccc2c(c1)C1C=CCC1C(C1CC=CCC1)N2 (stereo not given) | -16 | i | 100* | 9 | i | i | -0.83 | -7
SMILES | MT1-MMP act inh | ANO1 activ | TMEM16A inh | DAGLB inh | TMEM16A reconf | TMEM16A Ca cntr | Parental YFP cnt | ClC-1 inh
O=C(c1ccncc1)c1ccc(N2CCN(C3CC(=O)N(Cc4ccccc4)C3=O)CC2)cc1 (stereo not given) | -1 | i | 100* | 3 | 25%* | i | -0.89 | -6
Cc1nc(NCCN2CCOCC2)c2oc3ccccc3c2n1 | 0 | i | i | 3 | . | . | . | .
Nc1ccn([C@@H]2O[C@H](C(=O)N[C@H](CO)Cc3ccccc3)[C@@H](O)[C@H]2O)c(=O)n1 | -1 | . | . | . | . | . | . | .
CN(CCOc1ccc(Cl)cc1)C(=O)c1cccc(S(=O)(=O)N2CCN(c3ccccc3)CC2)c1 | 12 | i | . | -4 | . | . | . | .
N#Cc1nc(Cc2cccc3ccccc23)oc1NCc1ccc(F)cc1 | 4 | i | 100* | -2 | i | i | -0.91 | 3
Cc1ccc(C2CC(=O)c3cnc(N4CCN(c5ccccc5)CC4)nc3C2)cc1 (stereo not given) | 4 | i | i | -2 | . | . | . | .
O=C(NCCOc1nc(N2CCOCC2)nc(N2CCOCC2)n1)Nc1ccccc1 | -3 | i | i | 0 | . | . | . | .
COc1cc(CNC(=O)c2cc(-c3ccc(F)cc3OC)n[nH]2)cc(OC)c1 | 2 | . | . | . | . | . | . | .
COc1ccc(Br)cc1CSC(=N)N | -3 | i | i | -1 | . | . | . | .
COc1ccc(NC(=O)COC(=O)Cn2cnc3ccccc32)cc1 | 3 | i | . | -1 | . | . | . | .
CC(C)c1noc2ncc(C(=O)c3cc(Cl)cc(Cl)c3O)cc12 | -5 | i | 25* | 22 | 32%* | i | -0.88 | -4
CC(C)(CNS(=O)(=O)c1ccc2ccccc2c1)N1CCOCC1 | 2 | i | . | -1 | . | . | . | .
CC(C(=O)N(C)Cc1cccc(F)c1)N1CCN(S(=O)(=O)c2ccc3c(c2)OCCCO3)CC1 (stereo not given) | 1 | i | . | -2 | . | . | . | .
